Assay results taken from ChEMBL document CHEMBL1151458, “Comparative analysis of the bactericidal activities of amphibian peptide analogues against multidrug-resistant nosocomial bacterial strains” (2008).
Calls of active or inactive are those of the source. No cut-off for these calls is given here.

Experiments:
Pseudomonas aeruginosa [1] = experiment: Bactericidal activity against Pseudomonas aeruginosa isolate 1 with AMP-CFZ-CIP-CTX-CXM-GEN-LVX-SXT-TET resistance phenotype assessed as concentration required for >= 3 log10 CFU/ml reduction in viable bacteria in sodium phosphate buffer at pH 7.4 after 1.5 hrs by liquid microdilution assay; format: functional
Procedure, shortened: (§1)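 Clinical multidrug-resistant isolates grown to mid-log in tryptone soy broth and stored frozen. Exponential cells resuspended in 10 mM sodium phosphate buffer, pH 7.4, at 1 × 10^7 CFU/ml; 10 μl incubated with graded peptide concentrations in 100 μl at 37°C for 1.5 h. Plated on tryptone soy agar, CFU read after 24 h at 37°C. Peptide stocks in 20% ethanol.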

Pseudomonas aeruginosa [2] = experiment: Bactericidal activity against Pseudomonas aeruginosa isolate 2 with AMP-CFZ-CIP-CTX-CXM-GEN-LVX-IPM-MEM-SXT-TET resistance phenotype assessed as concentration required for >= 3 log10 CFU/ml reduction in viable bacteria in sodium phosphate buffer at pH 7.4 after 1.5 hrs by liquid microdilution assay; format: functional; procedure, shortened: as §1
[3] = tested on: Stenotrophomonas maltophilia; experiment: Bactericidal activity against Stenotrophomonas maltophilia isolate 4 with AMK-CAZ-CIP-FEP-IPM-SAM-TZP resistance phenotype assessed as concentration required for >= 3 log10 CFU/ml reduction in viable bacteria in sodium phosphate buffer at pH 7.4 after 1.5 hrs by liquid microdilution assay; format: functional; procedure, shortened: as §1
Staphylococcus aureus [4] = experiment: Antimicrobial activity against Staphylococcus aureus isolate 1 with AMC-AMP-CIP-ERY-GEN-OXA-RIF resistance phenotype at twofold the bactericidal concentration within 30 mins; format: functional, organism-based
Procedure, shortened: (§2)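 Time-kill in 10 mM sodium phosphate buffer, pH 7.4: 1 × 10^7 CFU/ml mid-log clinical isolate (10 μl) exposed at 37°C to peptide at the 1.5-h bactericidal concentration or twofold that, in 100 μl. Samples taken from 2 min onward, plated on tryptone soy agar, CFU counted after 24 h at 37°C. Killing taken as ≥3 log10 CFU/ml drop.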

Acinetobacter baumannii [5] = experiment: Bactericidal activity against Acinetobacter baumannii isolate 3 with AMP-AMC-CFZ-CIP-IPM-SXT-TET-TOB resistance phenotype assessed as concentration required for >= 3 log10 CFU/ml reduction in viable bacteria in 20% heat-inactivated human serum after 1.5 hrs by liquid microdilution assay; format: functional
Procedure, shortened: (§3)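 The buffer microdilution kill assay (1 × 10^7 CFU/ml mid-log cells, 10 μl in 100 μl, 37°C, 1.5 h, CFU on tryptone soy agar after 24 h) with serum added to 20% or 40% final. Serum was pooled from five healthy donors, clotted at room temperature, spun at 300 × g and heat-inactivated at 56°C for 30 min.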

Enterococcus faecium = experiment: Antimicrobial activity against Enterococcus faecium isolate 3 with AMP-CIP-CTX-ERY-GEN-LVX-SXT-TEC-VAN resistance phenotype at twofold the bactericidal concentration within 30 mins; format: functional, organism-based; procedure, shortened: as §2
[6] = tested on: Stenotrophomonas maltophilia; experiment: Bactericidal activity against Stenotrophomonas maltophilia isolate 2 with AMK-CIP-CTX-IPM-MEM-SAM-TZP resistance phenotype assessed as concentration required for >= 3 log10 CFU/ml reduction in viable bacteria in 40% heat-inactivated human serum after 1.5 hrs by liquid microdilution assay; format: functional; procedure, shortened: as §3
Staphylococcus aureus [7] = experiment: Antimicrobial activity against Staphylococcus aureus isolate 1 with AMC-AMP-CIP-ERY-GEN-OXA-RIF resistance phenotype at bactericidal concentration within 30 mins; format: functional, organism-based; procedure, shortened: as §2
Acinetobacter baumannii [8] = experiment: Bactericidal activity against Acinetobacter baumannii isolate 1 with AMP-AMC-CFZ-CIP-IPM-LVX-PIP-SXT-TET resistance phenotype assessed as concentration required for >= 3 log10 CFU/ml reduction in viable bacteria in sodium phosphate buffer at pH 7.4 after 1.5 hrs by liquid microdilution assay; format: functional; procedure, shortened: as §1
Acinetobacter baumannii [9] = experiment: Antimicrobial activity against Acinetobacter baumannii isolate 3 with AMP-AMC-CFZ-CIP-IPM-SXT-TET-TOB resistance phenotype assessed as time to kill at bactericidal concentration; format: functional; procedure, shortened: as §2
Pseudomonas aeruginosa [10] = experiment: Antimicrobial activity against Pseudomonas aeruginosa isolate 1 with AMP-CFZ-CIP-CTX-CXM-GEN-LVX-SXT-TET resistance phenotype at bactericidal concentration after 30 mins by time kill assay; format: functional, organism-based; procedure, shortened: as §2

For H-GIFSKLAGKKLKNLLISG-NH2, the Activity (Pseudomonas aeruginosa [1]) was 1 µM, the Activity (Pseudomonas aeruginosa [2]) was 1 µM and the Activity [3] was 0.5 µM. The Activity (Staphylococcus aureus [4]) was “inactive”, the Activity (Acinetobacter baumannii [5]) was 16 µM and the Activity (Enterococcus faecium) was “inactive”. The Activity [6] was 16 µM, the Activity (Staphylococcus aureus [7]) was “inactive” and the Activity (Acinetobacter baumannii [8]) was 0.5 µM. For the same substance, the Time (Acinetobacter baumannii [9]) was 2 min and the Activity (Pseudomonas aeruginosa [10]) was “inactive”.
